Assays:
[1] = Cytotoxicity against human HepG2 cells; format: cell-based; details: read-out: TC50 (the source's name)
[2] = Selectivity index, ratio of TC50 for human HepG2 cells to EC50 for Plasmodium falciparum D6 trophozoites; format: toxicity; details: read-out: Selectivity Index
In short: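 P. falciparum D6 screened in duplicate or quadruplicate. Selectivity = HepG2 TC50 / P. falciparum EC50.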

Plasmodium falciparum = assay: Antimalarial activity against Plasmodium falciparum D6 trophozoites after 72 hrs by SYBR Green I dye-based fluorescence assay; format: functional, organism-based; details: D6, 72 h
In short: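 P. falciparum D6 strain; compounds run in duplicate or quadruplicate; EC50 determined from dose-response.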

[3] = Selectivity index, ratio of TC50 for mouse NIH/3T3 cells to EC50 for Trypanosoma cruzi Tulahuen intracellular amastigote harboring beta-galactosidase; format: toxicity, cell-based; details: read-out: Selectivity Index
In short: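 NIH 3T3 cells, the host line for intracellular T. cruzi amastigote culture, tested for toxicity. Selectivity = NIH3T3 TC50 / T. cruzi EC50.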

Trypanosoma cruzi = assay: Antitrypanosomal activity against Trypanosoma cruzi Tulahuen intracellular amastigote harboring beta-galactosidase infected in mouse NIH/3T3 cells after 96 hrs by CPRG reagent based assay; format: functional, organism-based; details: NIH3T3, 96 h
[4] = Selectivity index, ratio of TC50 for human HepG2 cells to EC50 for Trypanosoma brucei brucei 427; format: toxicity; details: read-out: Selectivity Index
[5] = Cytotoxicity against mouse NIH/3T3 cells; format: cell-based, NIH3T3; details: read-out: TC50 (the source's name)
Leishmania major = assay: Antileishmanial activity against Leishmania major intracellular amastigotes harboring luciferase infected in mouse RAW264.7 cells after 96 hrs by luminescence assay; format: functional, organism-based; details: RAW264.7, 96 h
In short: (§1)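 L. major amastigotes screened in duplicate or quadruplicate. Selectivity derived as HepG2 TC50 / L. major EC50.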

[6] = test system: Trypanosoma brucei brucei; assay: Antitrypanosomal activity against Trypanosoma brucei brucei 427 at 5 uM after 48 hrs by presto blue dye based fluorescence assay relative to control; format: functional
In short: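 Single-concentration screen of bloodstream T. brucei cultures at 5 μM, 5 × 10^4 cells/mL; percent proliferation inhibition recorded.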

[7] = test system: Trypanosoma brucei brucei; assay: Antitrypanosomal activity against Trypanosoma brucei brucei 427 after 48 hrs by presto blue dye based fluorescence assay; format: functional, organism-based; details: Trypanosoma brucei, 427, 48 h
[8] = Selectivity index, ratio of TC50 for human HepG2 cells to EC50 for Leishmania major intracellular amastigotes harboring luciferase infected in mouse RAW264.7 cells; format: toxicity, cell-based; details: read-out: Selectivity Index; in short: as §1

Row | Structure (SMILES) | CC50 [1] [µM] | selectivity ratio [2] | EC50 (Plasmodium falciparum) [µM] | selectivity ratio [3] | EC50 (Trypanosoma cruzi) [µM] | selectivity ratio [4] | CC50 [5] [µM] | EC50 (Leishmania major) [µM] | Activity [6] [%] | EC50 [7] [µM] | selectivity ratio [8]
1 | Fc1cccc(COc2ccc(Nc3ncnc4cc(C#Cc5ccccn5)sc34)cc2Cl)c1 | 24 | 12 | 2 | 2.3 | 12 | 18 | 27 | 0.38 | >75 | 1.3 | 63
2 | C[C@@H]1[C@H](O)[C@@H](C)/C=C/C=C/C=C/C=C/C=C/C=C/C=C/[C@H](O[C@@H]2O[C@H](C)[C@@H](O)[C@H](N)[C@@H]2O)C[C@@H]2O[C@](O)(C[C@@H](O)C[C@@H](O)[C@H](O)CC[C@@H](O)C[C@@H](O)CC(=O)O[C@H]1C)C[C@H](O)[C@H]2C(=O)O [AMPHOTERICIN B] |  |  |  |  |  |  |  | 0.035 |  |  | 
3 | Fc1cccc(COc2ccc(Nc3ncnc4ccc(C#CCN5CCOCC5)cc34)cc2Cl)c1 | > 30 | > 5.1 | 5.9 | 41 | 0.8 |  | 33 | 5.5 | 27 |  | > 5.5
4 | Fc1cccc(COc2ccc(Nc3ncnc4cc(C#CC5CCCC5)sc34)cc2Cl)c1 | > 31 | > 8.6 | 3.6 |  | > 50 | > 41 | > 100 | > 15 | >75 | 0.76 | 
5 | Fc1cccc(COc2ccc(Nc3ncnc4ccc(C#CC5CCCC5)cc34)cc2Cl)c1 | > 3 |  | > 15 | > 25 | 2 |  | > 50 | > 2 | 2 |  | 
6 | CCCN(CC#Cc1cc2ncnc(Nc3ccc(OCc4cccc(F)c4)c(Cl)c3)c2s1)CCC | 26.5 |  | > 15 |  | > 50 |  | > 50 | 6 | 1 |  | 4.5
7 | CN(CC#Cc1cc2c(Nc3ccc(OCc4cccc(F)c4)c(Cl)c3)ncnc2s1)Cc1ccccc1 | 21.6 | 4.6 | 4.8 | 1.3 | 1.9 |  | 2.5 | 11 | 0 |  | 2
8 | COCC#Cc1cc2c(Nc3ccc(OCc4cccc(F)c4)c(Cl)c3)ncnc2s1 | 9.5 | 3.2 | 3.02 | 1.1 | 1.5 |  | 1.7 | 7.3 | 18 |  | 1.3
9 | Fc1cccc(COc2ccc(Nc3ncnc4cc(C#Cc5ncccc5F)sc34)cc2Cl)c1 | 30 | 27 | 1.1 | 2.5 | 19 |  | 47 | > 15 | 19 |  | 
10 | CC(C)CC#Cc1cc2ncnc(Nc3ccc(OCc4cccc(F)c4)c(Cl)c3)c2s1 | > 32 |  | > 15 |  | > 50 |  | > 50 | > 15 | 11 |  | 
11 | CC(C)(C)OC(=O)N1CCC[C@H]1C#Cc1cc2ncnc(Nc3ccc(OCc4cccc(F)c4)c(Cl)c3)c2s1 | > 26 | > 15 | 1.7 |  | > 50 | > 22 | > 100 | 1.6 | >75 | 1.2 | > 16
12 | Fc1cccc(COc2ccc(Nc3ncnc4cc(C#CCN5CCSCC5)sc34)cc2Cl)c1 | > 28 |  | > 15 | > 10 | 5 |  | > 50 | 5.9 | 12 |  | > 4.8
13 | CN(C)CC#Cc1cc2ncnc(Nc3ccc(OCc4cccc(F)c4)c(Cl)c3)c2s1 | > 32 |  | > 15 | > 6 | 8.2 |  | > 50 | 2.5 | 52 |  | > 13
14 | O=C(Cn1ccnc1[N+](=O)[O-])NCc1ccccc1 [BENZNIDAZOLE] |  |  |  |  | 0.79 |  |  |  |  |  | 
15 | CN(C)CC#Cc1cc2c(Nc3ccc(OCc4cccc(F)c4)c(Cl)c3)ncnc2s1 | > 32 | > 21 | 1.5 | 16 | 2.6 | > 13 | 41 | 5.5 | >75 | 2.5 | > 5.8
16 | Fc1cccc(COc2ccc(Nc3ncnc4cc(C#Cc5ccc(C(F)(F)F)nc5)sc34)cc2Cl)c1 | > 5 |  | > 3.6 |  | > 50 |  | > 50 | > 3 | 31 |  | 

Row | Structure (SMILES) | CC50 [1] [µM] | selectivity ratio [2] | EC50 (Plasmodium falciparum) [µM] | selectivity ratio [3] | EC50 (Trypanosoma cruzi) [µM] | selectivity ratio [4] | CC50 [5] [µM] | EC50 (Leishmania major) [µM] | Activity [6] [%] | EC50 [7] [µM] | selectivity ratio [8]
17 | CC(C)(C)CC#Cc1cc2c(Nc3ccc(OCc4cccc(F)c4)c(Cl)c3)ncnc2s1 | > 32 | > 5.6 | 5.7 | > 1.7 | 30 |  | > 50 | > 15 | 1 |  | 
18 | CCOC(=O)CN(C)CC#Cc1ccc2ncnc(Nc3ccc(OCc4cccc(F)c4)c(Cl)c3)c2c1 | > 28 |  | > 15 | > 6.3 | 8 |  | > 50 | > 15 | 23 |  | 
19 | CCN(CC)CCCC(C)Nc1ccnc2cc(Cl)ccc12 (centres undefined) [CHLOROQUINE] |  |  | 0.0089 |  |  |  |  |  |  |  | 
20 | Fc1cccc(COc2ccc(Nc3ncnc4ccc(-c5cccc(N6CCOCC6)c5)cc34)cc2Cl)c1 | > 35 |  |  |  |  |  |  |  |  |  | 
21 | Cc1ccc(C(=O)Nc2ccc(S(=O)(=O)O)c3cc(S(=O)(=O)O)cc(S(=O)(=O)O)c23)cc1NC(=O)c1cccc(NC(=O)Nc2cccc(C(=O)Nc3cc(C(=O)Nc4ccc(S(=O)(=O)O)c5cc(S(=O)(=O)O)cc(S(=O)(=O)O)c45)ccc3C)c2)c1 [SURAMIN] |  |  |  |  |  |  |  |  |  | 0.04 | 
22 | Fc1cccc(COc2ccc(Nc3ncnc4sc(C#CCN5CCOCC5)cc34)cc2Cl)c1 | > 29 | > 9.7 | 3 |  |  |  |  | 6.5 | 48 |  | > 4.5
23 | CN(CC#Cc1cc2ncnc(Nc3ccc(OCc4cccc(F)c4)c(Cl)c3)c2s1)Cc1ccccc1 | > 27 |  | > 15 |  | > 50 |  | > 50 | > 15 | 18 |  | 
24 | Fc1cccc(COc2ccc(Nc3ncnc4cc(C#Cc5cn6ccnc6cn5)sc34)cc2Cl)c1 | > 28 | > 4.9 | 5.7 |  | > 50 |  | > 50 | > 15 | 33 |  | 
25 | Fc1cccc(COc2ccc(Nc3ncnc4ccc(C#CCN5CCSCC5)cc34)cc2Cl)c1 | > 29 | > 26 | 1.1 | > 20 | 2.5 |  | > 50 | 5.4 | 19 |  | > 5.4
26 | CC(C)(C)CC#Cc1cc2ncnc(Nc3ccc(OCc4cccc(F)c4)c(Cl)c3)c2s1 | 29.3 |  | > 15 |  | > 50 |  | > 50 | > 15 | 31 |  | 
27 | Fc1cccc(COc2ccc(Nc3ncnc4cc(C#CCN5CCNCC5)sc34)cc2Cl)c1 | > 29 | > 15 | 1.9 |  | > 50 |  | > 50 | 4 | 16 |  | > 7.3
28 | CC(C)(C)OC(=O)N1CCN(CC#Cc2cc3ncnc(Nc4ccc(OCc5cccc(F)c5)c(Cl)c4)c3s2)CC1 | > 24 | > 19 | 1.5 | 3.6 | 13 |  | 47 | 6.9 | 15 |  | > 3.5
29 | Fc1cccc(COc2ccc(Nc3ncnc4cc(C#CCN5CCOCC5)sc34)cc2Cl)c1 | > 29 | > 9.7 | 3 | 1.4 | 3.4 |  | 4.7 | 7.6 | 16 |  | > 3.8
30 | CCOC(=O)CN(C)CC#Cc1cc2ncnc(Nc3ccc(OCc4cccc(F)c4)c(Cl)c3)c2s1 | 27 | 7.1 | 3.8 | 5.4 | 9.6 |  | 52 | 4.6 | 27 |  | 5.9
31 | CCOC(=O)CN(C)CC#Cc1cc2c(Nc3ccc(OCc4cccc(F)c4)c(Cl)c3)ncnc2s1 | > 28 |  | > 15 |  | > 50 |  | > 50 | 9 | 53 |  | > 3.1

Source: ChEMBL document CHEMBL4266004, “Series of Alkynyl-Substituted Thienopyrimidines as Inhibitors of Protozoan Parasite Proliferation” (ACS Med Chem Lett, 2018)
